Autophagy mod – autophagy modulators in MEF cells, primary screen, imaging, high-content, MEF GFP-LC3; calls only at 10 µM (by protocol); 190,000 tested, 0.98% active; MEF GFP-LC3 puncta imaging; test concentration mostly 10 µM;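 active = percentage of spot-positive cells more than 3 SD above its plate mean, without a fluorescence outlier flag or 80% toxicity; inconclusive = no clear call, values can overlap the other calls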
HSV replic up – enhancers of HSV replication in host cells, fold increase, host cell viability | HSV replication augmentation in cells | maximum fold increase | 220,000 tested, 0.005% active | AID 1956, 2009; in the data active = maximum fold increase above about 1.5; inconclusive = no clear call, values can overlap the other calls; tested in PC3 cells
Insulin prom up – insulin promoter activators in MIN6 cells, imaging, high-content screening, mouse beta cells; MIN6 insulin promoter-GFP reporter; stronger effect = higher value; AID 1625, 2009; 190,000 tested, 0.3% active; z-score at 5 µM;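 active = z-score above 3 at 5 µM with at least 500 cells counted in the well; inconclusive = wells under 500 cells, flagged as cytotoxic or low count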
MT stabilizer – microtubule stabilizers in HeLa cells, primary screen, imaging, high-content imaging; HeLa tubulin immunostaining HCS, 24 h; share of cells brighter than vehicle mean+2SD; % tubulin-high responders, % at 10 µM; 200,000 tested, 0.83% active;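 active = plate Z-score above 3 for both tubulin-high and condensed-nucleus cell shares, with cell loss under 80%, at 10 µM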;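 note: anti alpha tubulin signal scored within the nucleus-defined area of each cell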
Furin inhibitor – human furin inhibitors, primary screen, biochemical, fluorescence intensity. P09958. purified furin, fluorogenic substrate cleavage. inhibition, % at 20 µM or 30 µM. 220,000 tested, 0.061% active. AID 463115, 2010; in the data active = inhibition above about 25%
Target sequence (P09958 108-714 limits assumed): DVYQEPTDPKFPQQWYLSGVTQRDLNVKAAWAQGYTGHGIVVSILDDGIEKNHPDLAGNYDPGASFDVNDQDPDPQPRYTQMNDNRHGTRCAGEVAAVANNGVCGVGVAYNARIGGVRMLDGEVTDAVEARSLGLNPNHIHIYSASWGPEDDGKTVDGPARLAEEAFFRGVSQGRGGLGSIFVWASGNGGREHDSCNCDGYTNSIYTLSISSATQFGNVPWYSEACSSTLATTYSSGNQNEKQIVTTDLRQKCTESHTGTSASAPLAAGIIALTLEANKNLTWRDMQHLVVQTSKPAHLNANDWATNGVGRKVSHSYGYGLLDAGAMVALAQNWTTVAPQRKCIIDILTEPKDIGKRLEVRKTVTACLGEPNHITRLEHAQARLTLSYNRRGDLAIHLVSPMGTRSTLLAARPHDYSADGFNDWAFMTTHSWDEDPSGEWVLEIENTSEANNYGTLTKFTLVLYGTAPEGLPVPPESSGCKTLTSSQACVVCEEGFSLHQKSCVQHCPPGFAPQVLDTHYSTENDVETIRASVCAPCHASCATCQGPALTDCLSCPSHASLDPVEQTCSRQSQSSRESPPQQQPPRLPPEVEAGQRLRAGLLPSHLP
b-catenin transl – modulators of beta-catenin nuclear translocation, primary screen, imaging, HeLa cells, immunofluorescence, high-content; nuclear translocation activity, % at 5 µM; 190,000 tested, 0.3% active;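 active = nuclear translocation activity above 50% at 5 µM, with a well cell count of 50 or more; inconclusive = wells under 50 cells across six images, flagged as toxic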;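 note: per-cell ratio of nuclear to cytoplasmic median beta-catenin stain intensity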
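Technique: fluorescence imaging of beta-catenin antibody stain plus DAPI / Material: human HeLa cell line / Incubation: compound treatment 24 h, 37°C, 5% CO2 / Read-out basis: % activation of per-cell nuclear versus cytoplasmic median beta-catenin signal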
Each line names hits and unclear results; the compound was inactive in the other large screens. A selection: hits, their analogues and other compounds. The true share with any hit is near 1.9%.

O=C(CSc1c[nH]c2ccccc12)N1CCCc2ccccc21	none
CCN(CC)c1nc(C)c(C(=S)Nc2cc([N+](=O)[O-])ccc2Cl)s1	Autophagy mod active (no result: HSV replic up, b-catenin transl)
O=C(Cc1ccccc1)N/N=C/c1ccc(-c2ccc([N+](=O)[O-])cc2)o1	Autophagy mod active
COc1cc(/C=N/NC(=O)c2ccccc2)ccc1O	none
O=[N+]([O-])c1cc(-c2csc(NC(CO)c3nc4ccccc4n3CCOCCO)n2)ccc1Cl (centres undefined)	none (no result: Autophagy mod, Insulin prom up, MT stabilizer, Furin inhibitor, b-catenin transl)
CCOC(=O)C(C)Oc1cccc2c(=O)n(CC(=O)NCc3ccc4c(c3)OCO4)ccc12 (centres undefined)	MT stabilizer 16, b-catenin transl 73
CCC(C)Oc1ccccc1C1CC(=O)NC2=C1C(=O)CCC2 (centres undefined)	MT stabilizer 60
CCOC(=O)COc1cccc2c(=O)n(CC(=O)NCc3ccccc3)ccc12	b-catenin transl 56 (no result: Autophagy mod, MT stabilizer)
CCOC(=O)c1[nH]c2ccc(OC)cc2c1NC(=O)c1nonc1C	none
COc1ccccc1NC(=O)/C=C1\SCC(=O)N1C	Insulin prom up 4.7
CCc1nc2sc3c(O)cc(=O)[nH]c3c2cc1C	none (no result: Insulin prom up)
S=C(Nc1ccccc1)N1CCN(C(=S)c2ccccc2)CC1	none
CC1Cc2ccccc2N1C(=O)CSc1nnnn1C1CCCC1 (centres undefined)	none (no result: HSV replic up)
COc1cccc(Sc2ccccc2/C=N/NC(N)=O)c1	MT stabilizer 15
CCOC(=O)C1CCN(c2nc3ccccc3nc2C(C#N)C(=O)OC(C)C)CC1 (centres undefined)	Autophagy mod active, HSV replic up inconclusive
CC(=O)Nc1ccc(-c2nnn(CC(=O)Nc3ccc4c(c3)OCO4)n2)cc1Cl	Autophagy mod active
Cc1ccc(NC(=S)N(CCCN2CCN(C)CC2)Cc2cccs2)cc1	none
COCc1cc(C)nc(OCC(=O)N/N=C\c2cc(C)n(-c3cccc(C(F)(F)F)c3)c2C)c1C#N	none (no result: b-catenin transl)
CCCN(CCC)S(=O)(=O)c1ccc(C(=O)OCCN2C(=O)c3cccc4c(N5CCOCC5)ccc(c34)C2=O)cc1	Autophagy mod active, HSV replic up inconclusive, Insulin prom up 6.2
Fc1ccc(C2CC(c3ccco3)=NN2c2ccccc2)cc1 (centres undefined)	Insulin prom up 3.5
C=C(C)COc1ccc(-c2[nH]ncc2-c2ccccc2OC)c(O)c1	MT stabilizer 29
CN1CCN(c2ccc([N+](=O)[O-])cc2C(=O)c2ccc(Br)cc2)CC1	MT stabilizer 20, b-catenin transl 64
COCCCNC(=O)c1cc2c(=O)n(C)c3ccccc3c2n1C	MT stabilizer 13 (no result: b-catenin transl)
COC(=O)c1[nH]c2c(c1C)C(=O)CC(c1cccs1)C2 (centres undefined)	Autophagy mod active, MT stabilizer 16
CCN(CC)S(=O)(=O)c1ccc2oc(C(=O)NCC3COc4ccccc4O3)c(C)c2c1 (centres undefined)	Autophagy mod active (no result: b-catenin transl)
C=C(C)COc1ccc(-c2n[nH]c(C)c2-c2ccc(Br)cc2)c(O)c1	Autophagy mod active, MT stabilizer 26 (no result: Insulin prom up, b-catenin transl)
O=C(c1ccco1)N1CCN(C(=O)c2cc(-c3ccccn3)nc3ccc(Cl)cc23)CC1	none (no result: b-catenin transl)
COC(=O)c1cccc(C23CC4(C2)[C@H](CN(Cc2cccnc2)[C@@H]4c2ccccc2)C3c2ccc(C(F)(F)F)cc2)c1 (some centres undefined)	none (no result: Autophagy mod, MT stabilizer)
O=Cc1sc(Nc2ccccc2)nc1Cl	HSV replic up inconclusive, Insulin prom up 3.7
O=[N+]([O-])c1ccc(Oc2cccc(Br)c2)c2ccncc12	Autophagy mod active
Cc1ccc(-n2nnnc2SCC(=O)c2cc(C)n(CC3CCCO3)c2C)cc1 (centres undefined)	none (no result: Autophagy mod, Insulin prom up, MT stabilizer, Furin inhibitor, b-catenin transl)
Cn1cc(C(=O)C(=O)N2CCCc3ccccc32)c2ccccc21	MT stabilizer 12 (no result: Insulin prom up)
CCOC(=O)c1c(/N=C/C2=C(O)CCCC2=O)sc2c1CCCC2	none (no result: Autophagy mod, Insulin prom up, MT stabilizer)
COc1ccc2cc(CN(CC3CCCO3)C(=S)Nc3ccccc3)c(=O)[nH]c2c1 (centres undefined)	MT stabilizer 27
CCC(CO)NCC#Cc1ccccc1 (centres undefined)	none
O=C(O)CCn1c(-c2ccccc2)cc2ccccc21	none
Cc1ccc(-n2c(=O)c3sccc3n(Cc3cc(=O)n4cc(Cl)ccc4n3)c2=O)cc1F	none
CCCCNc1c2c3c(cccc3n(C)c1=O)C(=O)c1ccccc1-2	MT stabilizer 27 (no result: HSV replic up, Insulin prom up)
CCOc1ccc2[nH]c(=O)c(CN(Cc3cccs3)Cc3nnnn3C(C)(C)C)cc2c1	MT stabilizer 33
N#CC1=C(N)Oc2cc(N)ccc2C1C1CCCCC1 (centres undefined)	MT stabilizer 46 (no result: b-catenin transl)
CN(C)CCN1CC(O)=C(c2nc3ccccc3s2)C1=N	none (no result: Autophagy mod, MT stabilizer)
COc1ccc(Cl)cc1NC(=S)NNC(=O)C1(C)CC1(Cl)Cl (centres undefined)	none (no result: Insulin prom up)
O=C(CN1CCC(NC(=O)c2ccc(Br)cc2)CC1)NCc1cccs1	none
Cc1c(C(c2cccs2)c2c(C)n(C)n(-c3ccccc3)c2=O)c(=O)n(-c2ccccc2)n1C	none (no result: Autophagy mod, MT stabilizer)
Cc1ccc(S(=O)(=O)NCCCNC(=O)N2CCOCC2)cc1	Autophagy mod active
CC(=O)c1ccc(NC(=O)COc2ccc3c(c2)OCO3)cc1	none
CCN1C(=O)N[C@@H](c2ccco2)C(C(C)=O)=C1C	none (no result: Autophagy mod, Insulin prom up, MT stabilizer, Furin inhibitor, b-catenin transl)
Cc1cc2cc(CN(CC3CCCO3)C(=S)NCc3ccco3)c(=O)[nH]c2cc1C (centres undefined)	none
Cc1ccc(-c2cn3nc(-c4ccccc4)c(-c4ccccc4)nc3n2)cc1	none (no result: Autophagy mod, Insulin prom up, MT stabilizer)
N#CC1=C(SCC(=O)Nc2ccccc2)NC(=O)CC1c1ccco1 (centres undefined)	Autophagy mod active, MT stabilizer 50 (no result: Insulin prom up, b-catenin transl)
O=C(NN1C(=O)C2CC=C(Cl)CC2C1=O)c1ccncc1 (centres undefined)	none
CCOc1ccc(S(=O)(=O)N(CC(=O)N/N=C/c2ccc(-c3ccc([N+](=O)[O-])cc3)o2)c2ccccc2)cc1	MT stabilizer 26, b-catenin transl 60
COc1ccccc1Nc1nnc(SCC2CCCCO2)s1 (centres undefined)	MT stabilizer 19
CCC1COC(c2cccn2Cc2ccccc2Cl)=N1 (centres undefined)	Autophagy mod active
O=C(NCc1ccco1)C1CC(c2cccc([N+](=O)[O-])c2)=NO1 (centres undefined)	none
COc1ccc(Nc2nc(N)nc(CSC(=S)N3CCCCC3C)n2)cc1 (centres undefined)	none (no result: Autophagy mod, MT stabilizer)
NCC12CC3CC(C1)CC(CN)(C3)C2	Insulin prom up 3.1
NC(=O)c1ccccc1Nc1nc(NCCO)nc(N2CCCC2)n1	none (no result: Autophagy mod, Insulin prom up, MT stabilizer, Furin inhibitor, b-catenin transl)
